The test system of data set [1] is Dengue virus. The data set is described as follows: Antiviral activity against 0.0001 MOI Dengue virus NGC infected in Cricetinae BHK21 cells assessed as decrease in viral E protein production […] by plaque reduction assay. It counts as functional, organism-based. Conditions: BHK-21. For orientation: Plaques are areas of infected cells; plaque reduction assays count them against a control.

Data set [2] has as its system Dengue virus. The data set is described as follows: Antiviral activity against Dengue virus NGC infected in human A549 cells assessed as decrease in viral E protein production after 48 hrs by CFI assay. It counts as functional, organism-based. Conditions: A549, 48 h. The method in brief: (§1)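 A549 or BHK21 cells at 2 x 10^4/well grown overnight, then infected at MOI 0.3 with compound dilutions for 1 h at 37°C. Inoculum replaced by medium with compound for 48 h. Methanol-fixed, probed with anti-E antibody 4G2 and HRP anti-mouse IgG, developed with TMB, absorbance at 450 nm. EC50 by nonlinear regression of mean absorbance vs log concentration.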

Data set [3] is described as follows: Cytotoxicity against human A549 cells after 48 hrs by celltiter-glo luminescent cell viability assay. Type of data set: cell-based. The method in brief:
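A549 cells plated and compound added as in the immunodetection assay, then incubated for 48 h. Viability by CellTiter-Glo luminescence relative to DMSO-treated cells, giving CC50.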
For orientation: ATP-based viability assays read luminescence as a measure of living cells.

For data set [4], the system named is Dengue virus. The data set is described as follows: Antiviral activity against Dengue virus NGC infected in human A549 cells assessed as colocalization of virus measured as E protin signal after 2 hrs by confocal microscopy. Type of data set: functional, organism-based. The method in brief:
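Virus pre-incubated with biotinylated compound, then passed through a gel-filtration spin column. Eluate used to infect A549 cells on coverslips for 2 h at 37°C. Cells fixed in formaldehyde for 15 min, compound detected with streptavidin-FITC and virus with anti-E antibody. Confocal microscopy.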

Another data set relates to Yellow fever virus. Briefly: Antiviral activity against Yellow fever virus 17D infected in human A549 cells assessed as decrease in viral E protein production after 48 hrs by CFI assay. It counts as functional, cell-based. To be noted: A549, 48 h. The method in brief: as §1
The subject of another data set is dengue virus type 1. Briefly: Antiviral activity against DENV-1 isolate My97-10245 infected in Cricetinae BHK21 cells assessed as decrease in viral E protein production after 48 hrs by CFI assay. It counts as functional, organism-based. To be noted: isolate My97-10245, BHK-21, 48 h. Put shortly: as §1
The subject of a further data set is dengue virus type 3. Briefly: Antiviral activity against DENV-3 isolate My99-21531 infected in Cricetinae BHK21 cells assessed as decrease in viral E protein production after 48 hrs by CFI assay. Conditions: isolate My99-21531, BHK-21, 48 h. It counts as functional, organism-based. Put shortly:
as §1

In data set [5] the test system is Dengue virus. The data set is described as follows: Antiviral activity against Dengue virus NGC infected in human A549 cells assessed as change in endosomal pH at 0.2 microM by Lysosensor green DND189 accumulation assay. It counts as functional, organism-based. Put shortly:
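A549 cells on coverslips exposed to compound or bafilomycin A1 in Ham's F-12 with 2% FBS for 4 h at 37°C; 0.9% DMSO as control. Stained with 0.5 µM Lysosensor green DND-189 for 2 min at room temperature, washed, and imaged live by fluorescence microscopy.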

The next data set relates to dengue virus type 4. The data set is described as follows: Antiviral activity against DENV-4 isolate My01-22713 infected in Cricetinae BHK21 cells assessed as decrease in viral E protein production after 48 hrs by CFI assay. Conditions: isolate My01-22713, BHK-21, 48 h. Type of data set: functional, organism-based. The method in brief:
as §1

The test system of data set [6] is Dengue virus. The data set is described as follows: Antiviral activity against 25 MOI Dengue virus NGC infected in human A549 cells assessed as inhibition of NS3 protein production by CFI assay. It counts as functional, organism-based. Put shortly: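 A549 cells on coverslips infected at MOI 25 with or without compound for 7 h. Methanol-fixed and stained with anti-E 4G2 and anti-NS3 antibodies plus fluorescent secondaries, DAPI mounting. Immunofluorescence microscopy.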

The test system of data set [7] is Dengue virus. The data set is described as follows: Antiviral activity against Dengue virus NGC infected in human A549 cells assessed as viral antigen expression at 0.2 microM. It counts as functional.
Data set [8] has as its system Dengue virus. Briefly: Antiviral activity against Dengue virus NGC infected in human A549 cells assessed as decrease in viral E protein production during early stage of virus life cucle by CFI assay. Conditions: TDE = time-dependent effect. It counts as functional, organism-based. Put shortly:
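A549 cells infected at MOI 0.3 for 1 h at 37°C. Compound dilutions were present during infection only, after infection only, or throughout. Alternatively, a fixed concentration was added at 0–120 min after virus. E protein measured by immunodetection at 48 h. Duplicate wells in two experiments, or three independent experiments for the time course.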

A short description of data set [9]: Antiviral activity against Japanese encephalitis virus Nakayama infected in Cricetinae BHK21 cells assessed as decrease in viral E protein production after 48 hrs by CFI assay. To be noted: BHK-21, 48 h. Type of data set: functional, cell-based, Japanese encephalitis virus strain Nakayama. Put shortly: as §1
Data set [10] deals with dengue virus type 2. The data set is described as follows: Antiviral activity against DENV-2 NGC infected in Cricetinae BHK21 cells assessed as decrease in viral E protein production after 48 hrs by CFI assay. Conditions: BHK-21, 48 h. It counts as functional, organism-based. The method in brief:
as §1

The test system of data set [11] is dengue virus type 2. Briefly: Antiviral activity against DENV-2 NGC infected in human A549 cells assessed as decrease in viral E protein production after 48 hrs by CFI assay. It counts as functional, organism-based. Conditions: A549, 48 h. The method in brief: as §1
Data set [12] has as its system Dengue virus. The data set is described as follows: Binding affinity to Dengue virus particles by liquid chromatography. Put shortly:
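Dengue virus (6 x 10^7 PFU) incubated with 5 µM compound at room temperature for 30 min, then loaded onto a gel-filtration spin column and centrifuged. Eluate analysed by LC-MS/MS in multiple-reaction-monitoring mode. Compound without virus run as a control.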

Data set [13] has as its system Dengue virus. The data set is described as follows: Antiviral activity against 25 MOI Dengue virus NGC infected in human A549 cells assessed as colocalized virus with endocytosed dextran by confocal microscopy. Type of data set: functional, organism-based. Put shortly:
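A549 cells on coverslips (1 x 10^5/well) infected at MOI 0.3? no: MOI 25 with 5 µM compound for 7 h. Rhodamine-dextran 20 mg/ml added for 20 min at 37°C, then methanol fixation and anti-E 4G2 staining with FITC secondary. Examined by confocal microscopy.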

The next data set concerns West Nile virus. Briefly: Antiviral activity against West nile virus B956 infected in Cricetinae BHK21 cells assessed as decrease in viral E protein production after 48 hrs by CFI assay. Type of data set: functional, organism-based. Conditions: B956, BHK-21, 48 h. The method in brief: as §1

This passage reports EC50, CC50 and Activity results from ChEMBL document CHEMBL1629677, “A small-molecule dengue virus entry inhibitor” (Antimicrob Agents Chemother, 2009).

Active and inactive are the calls of the source. The rule behind the calls is not given here. Where only a bound is given, the exact number is not on record here.

With `CC1(C)CC(Nc2nc(-c3ccc(-c4ccc(Cl)cc4)s3)c3ccccc3n2)CC(C)(C)N1`, the figures for the 50% effective concentration (EC50) in the data set with Dengue virus [1] and with Dengue virus [2] were 84 nM and 40 nM, respectively. In data set [3], the midpoint of cytotoxicity, the CC50 at 48 h, lay at 18600 nM.

Regarding `CC(=O)c1cccc(-c2ccc(-c3ccnc(NC4CC(C)(C)NC(C)(C)C4)n3)s2)c1`, the figures for the EC50 with Dengue virus [1] and in the data set with Dengue virus [2] were 300 nM and 900 nM, respectively. For the same molecule, the CC50 at 48 h in data set [3] is over 20000 nM.

In the case of `Clc1ccc(-c2ccc(-c3ccnc(N4CCNCC4)n3)s2)cc1`, the EC50 in the data set with Dengue virus [1] amounted to 41 nM; in the data set on Dengue virus [2], 90 nM. In data set [3], this molecule had a CC50 at 48 h of over 20000 nM.

Take `CC1(C)CC(Nc2nccc(-c3ccc(-c4ccc(Cl)cc4)s3)n2)CC(C)(C)N1`: the EC50 with Dengue virus [1] was found to be 320 nM; in the data set with Dengue virus [2], 270 nM. The same molecule showed a CC50 at 48 h in [3] of over 20000 nM.

Regarding `CC(C)(N)/C=C/c1cccc(-c2ccc(-c3ccnc(NC4CC(C)(C)NC(C)(C)C4)n3)s2)n1`, the values for the EC50 with Dengue virus [1] and with Dengue virus [2] were 310 nM and 1690 nM, respectively. The molecule also returned a CC50 at 48 h in [3] of over 20000 nM.

For `O=C(CCCC[C@@H]1SC[C@H]2NC(=O)N[C@@H]12)NCCOCCOCCNc1nc(-c2ccc(-c3ccc(Cl)cc3)s2)c2ccccc2n1`, in the data set with Dengue virus [2], the EC50 is 234 nM. The outcome in the data set on Dengue virus [4] was inactive.

For `Clc1ccc(-c2ccc(-c3nc(NCc4cccnc4)nc4ccccc34)s2)cc1`, the EC50 in the data set with Yellow fever virus came out at 470 nM; in the data set on dengue virus type 1 it was 108 nM; in the data set on dengue virus type 3 it was 496 nM; with dengue virus type 4, 334 nM; in the data set on Dengue virus [1], 198 nM; with Dengue virus [2], 70 nM. For the same molecule, the EC50 in [9] was determined as 1420 nM; in the data set with dengue virus type 2 [10], 68 nM; in the data set with dengue virus type 2 [11] it was 119 nM; with West Nile virus, 564 nM. Also, in the data set with Dengue virus [5], the outcome was inactive. The result with Dengue virus [6], in the data set on Dengue virus [12] and in the data set on Dengue virus [13] was Active. Further, the Activity in the data set on Dengue virus [7] is over 50%; in the data set with Dengue virus [8] it was “tde”. The CC50 at 48 h in [3] is over 20000 nM.

As usually defined, the EC50 is the concentration giving half of the maximal effect. What is called CC50 is the concentration giving 50% cytotoxicity. Read a low CC50 as harm at low concentration.
